Publication PMC2752341 (Bioorganic & medicinal chemistry, 2008)
Blank lines part the entries; values can stand above or below the molecule they belong to.

What was measured:
human topoisomerase I = biological target: T1, human topoisomerase I (Homo sapiens, UniProt P11387); assay: Topoisomerase I-mediated DNA cleavage assay; type: biochemical; details: for TOP1-targeting activity (in words): summary of Table 1
T1 sequence (P11387 1-765): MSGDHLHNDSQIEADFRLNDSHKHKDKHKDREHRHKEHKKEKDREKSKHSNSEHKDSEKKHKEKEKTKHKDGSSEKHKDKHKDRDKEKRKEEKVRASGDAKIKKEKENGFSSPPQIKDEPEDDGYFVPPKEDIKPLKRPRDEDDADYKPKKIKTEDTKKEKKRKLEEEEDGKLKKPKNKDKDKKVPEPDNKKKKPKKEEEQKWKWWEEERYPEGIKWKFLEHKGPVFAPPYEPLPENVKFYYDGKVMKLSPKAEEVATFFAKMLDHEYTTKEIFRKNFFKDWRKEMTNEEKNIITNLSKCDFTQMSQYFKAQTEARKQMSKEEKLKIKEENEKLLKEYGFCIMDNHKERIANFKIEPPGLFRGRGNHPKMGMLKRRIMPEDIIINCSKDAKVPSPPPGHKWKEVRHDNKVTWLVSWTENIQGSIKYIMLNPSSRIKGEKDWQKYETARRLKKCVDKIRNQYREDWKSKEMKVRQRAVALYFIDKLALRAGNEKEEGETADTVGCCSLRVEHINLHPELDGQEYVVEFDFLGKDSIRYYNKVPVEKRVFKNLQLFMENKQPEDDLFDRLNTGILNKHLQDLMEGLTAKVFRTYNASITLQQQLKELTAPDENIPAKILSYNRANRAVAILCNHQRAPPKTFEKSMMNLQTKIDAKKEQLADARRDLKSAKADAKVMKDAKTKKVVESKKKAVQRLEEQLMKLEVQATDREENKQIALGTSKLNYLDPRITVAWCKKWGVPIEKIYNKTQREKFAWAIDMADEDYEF

[1] = test system: MDA-MB-435 human tumor xenografts; assay: Human tumor xenograft antitumor bioassay; type: in vivo, athymic nude mice; details: for Average tumor volume: MDA-MB-435 xenograft in athymic nude mice; for Antitumor activity in vivo (in words): MDA-MB-435 xenograft, at maximally tolerated doses, I.P.
In short: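 Female NCR/NU NU mice, about 9 weeks old, were inoculated sc in the right flank with 1.5 × 10^6 MDA-MB-435 cells (RPMI 1640/10% FBS culture) and grouped by matched tumor volume at 19–20 days. Test compound was given qd × 5/week at per-compound doses, some adjusted during the study; vehicle was 0.1% citrate in H2O. Caliper tumor volume ((l*w2)/2) was taken every other day, with daily weights.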

KBV-1 cells = assay: MTT cytotoxicity assay in KBV-1; type: cell-based; details: for Substrate for MDR1 efflux transporter (conclusion in words): from relative cytotoxicity KBV-1 vs KB3-1
KBH5.0 cells = assay: MTT cytotoxicity assay in KBH5.0; type: cell-based; details: from relative cytotoxicity KBH5.0 vs KB3-1
RPMI8402 cells = assay: MTT cytotoxicity assay in RPMI8402; type: cell-based, human

Structure (SMILES): CC[C@@]1(O)C(=O)OCc2c1cc1n(c2=O)Cc2cc3ccccc3nc2-1 [CPT, camptothecin, reference compound]
TOP1-mediated cleavage (REC, relative effective concentration) (human topoisomerase I; concentration relative to topotecan (=1) producing 10% cleavage of plasmid DNA): 0.2

Structure (SMILES): COc1cc2c(=O)n(CCN(C)C)c3c4cc5c(cc4ncc3c2cc1OC)OCO5 [Compound 1, 5H-8,9-dimethoxy-5-(2-N,N-dimethylaminoethyl)-2,3-methylenedioxydibenzo[c,h][1,6]-naphthyridin-6-one]
Average tumor volume ([1]; Day 7, I.P.): 120 mm^3 | Average tumor volume ([1]; Day 14, I.P.): 123 mm^3 | Average tumor volume ([1]; Day 21, I.P.): 145 mm^3 | Average tumor volume ([1]; Day 28, I.P.): 158 mm^3 | Average tumor volume ([1]; Day 35, I.P.): 175 mm^3 | Average tumor volume ([1]; Day 42, I.P.): 189 mm^3 | Average tumor volume ([1]; Day 49, I.P.): 242 mm^3

Structure (SMILES): CCN(CCn1c(=O)c2cc(OC)c(OC)cc2c2cnc3cc4c(cc3c21)OCO4)CC(F)(F)F [Compound 8, 2,3-Methylenedioxy-8,9-dimethoxy-5-[N-ethyl-N-(2,2,2-trifluoroethyl)aminoethyl]dibenzo[c,h][1,6]naphthyridin-6-one]
Average tumor volume ([1]; Day 7, I.P.): 127 mm^3 | Average tumor volume ([1]; Day 14, I.P.): 176 mm^3 | Average tumor volume ([1]; Day 21, I.P.): 268 mm^3 | Average tumor volume ([1]; Day 28, I.P.): 310 mm^3 | Average tumor volume ([1]; Day 35, I.P.): 435 mm^3 | Average tumor volume ([1]; Day 42, I.P.): 543 mm^3 | Average tumor volume ([1]; Day 49, I.P.): 718 mm^3 | Antitumor activity in vivo (in words) [1]: less efficacious than the N-ethyl-N-cyanomethyl analog 11 or the N-ethyl-N-propargyl derivative 14

Structure (SMILES): COc1cc2c(=O)n(CCN(C)CC#N)c3c4cc5c(cc4ncc3c2cc1OC)OCO5 [Compound 10, 2,3-Methylenedioxy-8,9-dimethoxy-5-[N-cyanomethyl-N-methylaminoethyl]dibenzo[c,h][1,6]naphthyridin-6-one]
Average tumor volume ([1]; Day 7, I.P.): 149 mm^3 | Average tumor volume ([1]; Day 14, I.P.): 222 mm^3 | Average tumor volume ([1]; Day 21, I.P.): 370 mm^3 | Average tumor volume ([1]; Day 28, I.P.): 392 mm^3 | Average tumor volume ([1]; Day 35, I.P.): 528 mm^3 | Average tumor volume ([1]; Day 42, I.P.): 669 mm^3 | Average tumor volume ([1]; Day 49, I.P.): 919 mm^3 | Antitumor activity in vivo (in words) [1]: less active than the N-methyl-N-propargyl 13 or N-methyl-N-acetamide 16

Structure (SMILES): CCN(CC#N)CCn1c(=O)c2cc(OC)c(OC)cc2c2cnc3cc4c(cc3c21)OCO4 [Compound 11, 2,3-Methylenedioxy-8,9-dimethoxy-5-[N-cyanomethyl-N-ethylaminoethyl]dibenzo[c,h][1,6]naphthyridin-6-one]
Average tumor volume ([1]; Day 7, I.P.): 100 mm^3 | Average tumor volume ([1]; Day 14, I.P.): 156 mm^3 | Average tumor volume ([1]; Day 21, I.P.): 178 mm^3 | Average tumor volume ([1]; Day 28, I.P.): 202 mm^3 | Average tumor volume ([1]; Day 35, I.P.): 293 mm^3 | Average tumor volume ([1]; Day 42, I.P.): 361 mm^3 | Average tumor volume ([1]; Day 49, I.P.): 435 mm^3 | Antitumor activity in vivo (in words) [1]: less potent and effective than ARC-111

Structure (SMILES): COc1cc2c(=O)n(CCN(CC#N)C(C)C)c3c4cc5c(cc4ncc3c2cc1OC)OCO5 [Compound 12, 2,3-Methylenedioxy-8,9-dimethoxy-5-[N-cyanomethyl-N-isopropyl-aminoethyl]dibenzo[c,h][1,6]naphthyridin-6-one]
Average tumor volume ([1]; Day 7, I.P.): 142 mm^3 | Average tumor volume ([1]; Day 14, I.P.): 175 mm^3 | Average tumor volume ([1]; Day 21, I.P.): 213 mm^3 | Average tumor volume ([1]; Day 28, I.P.): 220 mm^3 | Average tumor volume ([1]; Day 35, I.P.): 250 mm^3 | Average tumor volume ([1]; Day 42, I.P.): 286 mm^3 | Average tumor volume ([1]; Day 49, I.P.): 314 mm^3 | Antitumor activity in vivo (in words) [1]: less potent and less efficacious than ARC-111

TOP1-targeting activity (in words) (human topoisomerase I): retained potent TOP1-targeting activity
Structure (SMILES): C#CCN(C)CCn1c(=O)c2cc(OC)c(OC)cc2c2cnc3cc4c(cc3c21)OCO4 [Compound 13, 2,3-Methylenedioxy-8,9-dimethoxy-5-[N-methyl-N-(prop-2-ynyl)aminoethyl]dibenzo[c,h][1,6]naphthyridin-6-one]
Substrate for MDR1 efflux transporter (conclusion in words) (KBV-1 cells): does not appear to be a substrate for either MDR1 or BCRP | Substrate for BCRP efflux transporter (conclusion in words) (KBH5.0 cells): does not appear to be a substrate for either MDR1 or BCRP | Average tumor volume ([1]; Day 7, I.P.): 144 mm^3 | Average tumor volume ([1]; Day 14, I.P.): 167 mm^3 | Average tumor volume ([1]; Day 21, I.P.): 218 mm^3 | Average tumor volume ([1]; Day 28, I.P.): 284 mm^3 | Average tumor volume ([1]; Day 35, I.P.): 317 mm^3 | Average tumor volume ([1]; Day 42, I.P.): 358 mm^3 | Average tumor volume ([1]; Day 49, I.P.): 433 mm^3

Structure (SMILES): C#CCN(CC)CCn1c(=O)c2cc(OC)c(OC)cc2c2cnc3cc4c(cc3c21)OCO4 [Compound 14, 2,3-Methylenedioxy-8,9-dimethoxy-5-[N-ethyl-N-(prop-2-ynyl)aminoethyl]dibenzo[c,h][1,6]naphthyridin-6-one]
TOP1-targeting activity (in words) (human topoisomerase I): much less active as TOP1-targeting agents | fold less cytotoxic than 13 (RPMI8402 cells): 2-6 fold | Average tumor volume ([1]; Day 7, I.P.): 115 mm^3 | Average tumor volume ([1]; Day 14, I.P.): 106 mm^3 | Average tumor volume ([1]; Day 21, I.P.): 170 mm^3 | Average tumor volume ([1]; Day 28, I.P.): 204 mm^3 | Average tumor volume ([1]; Day 35, I.P.): 331 mm^3 | Average tumor volume ([1]; Day 42, I.P.): 349 mm^3 | Average tumor volume ([1]; Day 49, I.P.): 488 mm^3 | Antitumor activity in vivo (in words) [1]: less potent and effective than ARC-111

Structure (SMILES): C#CCN(CCn1c(=O)c2cc(OC)c(OC)cc2c2cnc3cc4c(cc3c21)OCO4)C(C)C [Compound 15, 2,3-Methylenedioxy-8,9-dimethoxy-5-[N-isopropyl-N-(prop-2-ynyl)aminoethyl]dibenzo-[c,h][1,6]naphthyridin-6-one]
TOP1-targeting activity (in words) (human topoisomerase I): much less active as TOP1-targeting agents | fold less cytotoxic than 13 (RPMI8402 cells): 2-6 fold | Average tumor volume ([1]; Day 7, I.P.): 99 mm^3 | Average tumor volume ([1]; Day 14, I.P.): 112 mm^3 | Average tumor volume ([1]; Day 21, I.P.): 165 mm^3 | Average tumor volume ([1]; Day 28, I.P.): 170 mm^3 | Average tumor volume ([1]; Day 35, I.P.): 234 mm^3 | Average tumor volume ([1]; Day 42, I.P.): 310 mm^3 | Average tumor volume ([1]; Day 49, I.P.): 357 mm^3 | Antitumor activity in vivo (in words) [1]: less potent and less efficacious than ARC-111

TOP1-targeting activity (in words) (human topoisomerase I): retained potent TOP1-targeting activity
Structure (SMILES): COc1cc2c(=O)n(CCN(C)CC(N)=O)c3c4cc5c(cc4ncc3c2cc1OC)OCO5 [Compound 16, 2,3-Methylenedioxy-8,9-dimethoxy-5-[N-(2-amino-2-oxoethyl)-N-methylaminoethyl]dibenzo[c,h][1,6]naphthyridin-6-ones]
fold difference in IC50 values between KB3-1 cells and KBV-1 cells (KBV-1 cells; KBV-1 vs KB3-1): 7 fold | Substrate for MDR1 efflux transporter (conclusion in words) (KBV-1 cells): substrates for MDR1 | Substrate for BCRP efflux transporter (conclusion in words) (KBH5.0 cells): appears to be a substrate for BCRP | Average tumor volume ([1]; Day 7, I.P.): 147 mm^3 | Average tumor volume ([1]; Day 14, I.P.): 178 mm^3 | Average tumor volume ([1]; Day 21, I.P.): 230 mm^3 | Average tumor volume ([1]; Day 28, I.P.): 319 mm^3 | Average tumor volume ([1]; Day 35, I.P.): 344 mm^3 | Average tumor volume ([1]; Day 42, I.P.): 434 mm^3 | Average tumor volume ([1]; Day 49, I.P.): 527 mm^3
